Data taken from PMC4893941 (Journal of medicinal chemistry, 2016).

Assays:
human glioma T98G cells = assay: Time-dependent cellular uptake; type: cell-based; conditions: 10 μM; for cellular uptake after 24 h, fold higher than 7: relative to BODIPY 7
How it was run: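 T98G glioma cells were seeded at 15 000/well in EMEM with 10% FBS and grown 24 h. They were then exposed to 10 μM test compound for 0, 1, 2, 4, 8 or 24 h, PBS-washed and lysed in 0.25% Triton X-100/PBS. Fluorescence at 485/590 nm was read against compound standard curves (0.3125–10 μM). Cell number came from a CyQuant cell standard curve, and uptake was expressed as nM per cell.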

[1] = tested on: human hCMEC/D3 brain endothelial cell monolayers; assay: BBB permeability across hCMEC/D3 cell monolayers; type: in vitro ADME; conditions: hCMEC/D3 monolayer; for Pe (permeability coefficient): 50 μM in transport buffer, 0–45 min
How it was run: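 hCMEC/D3 cells were grown 48 h on 0.4 μm PET Transwell inserts in EBM-2 with 5% FBS, hydrocortisone, ascorbate, lipid concentrate, HEPES and bFGF. Monolayers were checked by microscopy. Test compound or lucifer yellow (50 μM) in HBSS/HEPES/pyruvate transport buffer was added to the upper chamber at 37 °C. Inserts were moved to fresh buffer at 10 and 25 min, and the lower chamber was sampled at 10, 25 and 45 min. Fluorescence was read at 485/590 nm (compound) or 425/538 nm (LY) against standard curves. Pe came from clearance-slope fits, cell inserts minus cell-free inserts, in triplicate.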

[2] = Octanol–water partition coefficients; type: physicochemical; conditions: 1-octanol/water partition, UV–vis absorbance
How it was run: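 Octanol and water were mutually presaturated. A 64 μM stock of test compound in water-saturated octanol was vortexed 10 min with water. After phase separation, the octanol layer was diluted and its UV–vis absorbance read. log P was calculated from octanol absorbance before versus after partitioning and the water/octanol phase volumes.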

Substance	cellular uptake at 24 h (human glioma T98G cells)	cellular uptake after 24 h, fold higher than 7 (human glioma T98G cells)	Pe (permeability coefficient) [1]	log P [2]	Pe relative to LY ([1]; relative to lucifer yellow)
8-(1,2-Carboranyl-1-thio)-3-chloro-2-ethyl-1,3,6,7-tetramethyl-BODIPY [6b]	0.46 ± 0.06 nM/cell	135 fold	5.4 ± 0.6 × 10^−5 cm/s	1.93	
8-(1,2-Carboranyl-1-thio)-1,3-dimethyl-BODIPY [2b]	0.36 ± 0.03 nM/cell	106 fold	6.0 ± 1.0 × 10^−5 cm/s	1.69	
8-[4-(2-Methyl-1,2-carboranyl)methylphenyl]-BODIPY [compound 4]	0.41 ± 0.03 nM/cell	118 fold		2.11	
8-(1,2-Carboranyl-1-thio)-2-ethyl-1,3,6,7-tetramethyl-BODIPY [5b]	1.5 ± 0.05 nM/cell	about 436 fold	2.6 ± 0.9 × 10^−5 cm/s	1.95	
8-(1,2-Carboranyl-1-thio)-BODIPY [1b]	0.23 ± 0.05 nM/cell	67 fold	16.4 ± 3.3 × 10^−5 cm/s	1.50	7 fold
lucifer yellow [LY, reference compound]			2.2 ± 0.8 × 10^−5 cm/s		
